From ChEMBL document CHEMBL1121516, “Synthesis and biological activity of fluoroalkylamine derivatives of narcotic analgesics” (J Med Chem, 1980)
Calls of active or inactive are those of the source. The rule behind the calls is not given here.

Legend:
[1] = […] (pKa) value was evaluated; type: physicochemical
Method in brief: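 pKa by potentiometric titration in distilled water at 24 °C. Compound dissolved at 5 to 7.5×10^-3 M and titrated with 0.1039 M NaOH, with pH change followed on a pH meter. Each compound run in triplicate.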

[2] = organism: Mus musculus; assay: Analgesic activity determined in the mouse hot plate test expressed as ED50; value ranges from 3.2-6.1; type: functional
[3] = target: T1, Opioid receptors; mu/kappa/delta (Homo sapiens, UniProt P41145+P41143+P35372); assay: Inhibition of Opioid receptors with [3H]naloxone binding in the absence of NaCl; type: protein assay, Cavia porcellus
[4] = target: T1, Opioid receptors; mu/kappa/delta; assay: Inhibition of Opioid receptors binding by inhibiting specific [3H]naloxone binding by 50% in the presence of 100 mM NaCl; type: protein assay, Cavia porcellus
[5] = organism: Cavia porcellus; assay: Agonist potency was evaluated in the guinea pig ileum; type: functional
[6] = organism: Cavia porcellus; assay: Inhibitory Dose required to reduce electrically stimulated contractions by 50% in guinea pig ileum; I = Infinite; type: functional
[7] = organism: Mus musculus; assay: Analgesic activity determined in the mouse hot plate test expressed as ED50; Range is 6.4-12.8; type: functional
[8] = test system: Rattus norvegicus; assay: Serum citrate level when administered intraperitoneally at dose 45 mg/kg in 7 rats; type: functional, organism-based; parameters: dose 45 mg/kg
Method in brief: (§1)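 Male Sprague–Dawley rats (200–225 g), dosed ip. Blood centrifuged to obtain serum, and citrate measured by the Camp and Farmer procedure. Values reported as mg/mL with SE.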

[9] = organism: Cavia porcellus; assay: Agonist potency evaluated in the guinea pig ileum; type: functional
[10] = organism: Mus musculus; assay: (§2) Antagonist potency was evaluated in the mouse vas deferens relative to naloxone = 1; type: functional
[11] = organism: Mus musculus; assay: Analgesic activity determined in the mouse hot plate test expressed as ED50; Range is 6.3-14.8; type: functional
[12] = organism: Mus musculus; assay: Equilibrium dissociation constant (Ke) against response produced by normorphine in the mouse vas deferens; type: functional
[13] = organism: Cavia porcellus; assay: Inhibitory Dose required to reduce electrically stimulated contractions by 50% in guinea pig ileum; type: functional; conditions: read-out: ID50 (the source's name)
[14] = organism: Mus musculus; assay: Analgesic activity determined in the mouse hot plate test expressed as ED50; IA means in active to 100; type: functional, organism-based
[15] = organism: Cavia porcellus; assay: as §2; type: functional
[16] = organism: Mus musculus; assay: Analgesic activity determined in the mouse hot plate test expressed as ED50; I = inactive at 40; type: functional, organism-based
[17] = organism: Mus musculus; assay: Analgesic activity determined in the mouse hot plate test expressed as ED50
[18] = test system: Rattus norvegicus; assay: Serum citrate level when administered intraperitoneally at dose 12.5 mg/kg in 5 rats; type: functional, organism-based; parameters: dose 12.5 mg/kg; method in brief: as §1
[19] = organism: Mus musculus; assay: Analgesic activity determined in the mouse hot plate test expressed as ED50; Range is 17.8-72.1; type: functional
[20] = organism: Mus musculus; assay: Analgesic activity determined in the mouse hot plate test expressed as ED50; value ranges from 12.7-29.8; type: functional
[21] = test system: Rattus norvegicus; assay: Serum citrate level when administered intraperitoneally at dose 40 mg/kg in 6 rats; type: functional, organism-based; parameters: dose 40 mg/kg; method in brief: as §1

`CCOC(=O)C1(c2ccccc2)CCN(CC)CC1.Cl` showed a pKa [1] of 9.03, an ED50 [2] of 4.4 mg/kg and an IC50 [3] of 5000 nM. The IC50 [4] was 120000 nM.

For `CS(=O)(=O)O.C[C@H]1C2Cc3ccc(O)cc3[C@@]1(C)CCN2CCF`, the pKa [1] was 8.35, the Agonist potency [5] was 0 and the ID50 [6] was “inactive”. It also gave an ED50 [7] of 9.16 mg/kg, an IC50 [3] of 50 nM and an IC50 [4] of 100 nM. It also gave a Level [8] of 121 mg/mL.

With `CS(=O)(=O)O.C[C@H]1C2Cc3ccc(O)cc3[C@@]1(C)CCN2CC(F)F` the pKa [1] was 6.52, the Agonist potency [9] was 0.16 and the Antagonist potency [10] was 0.001. The ED50 [11] was 9.7 mg/kg, the Ke [12] was 2930 nM and the IC50 [3] was 1000 nM. For the same compound, the IC50 [4] was 1150 nM and the IC50 [13] was 453 nM.

With `CCOC(=O)C1(c2ccccc2)CCN(CC(F)F)CC1.Cl` the pKa [1] was 5.23, the ED50 [14] was “inactive” and the IC50 [3] was 85000 nM. For the same compound, the IC50 [4] was 110000 nM.

For `CS(=O)(=O)O.C[C@H]1C2Cc3ccc(O)cc3[C@@]1(C)CCN2CC(F)(F)F`, the pKa [1] was 4.56, the Agonist potency [15] was 0 and the ED50 [16] was “inactive”. It also gave an IC50 [3] of 1700 nM and an IC50 [4] of 2500 nM.

With `CN1CC[C@]23c4c5ccc(O)c4O[C@H]2[C@@H](O)C=C[C@H]3[C@H]1C5` [MORPHINE] the ED50 [17] was 1.2 mg/kg.

Work on `O=C(O)CF` yielded a Level [18] of 132 mg/mL.

In the case of `CCN1CC[C@]2(C)c3cc(O)ccc3CC1[C@@H]2C.CS(=O)(=O)O`, the pKa [1] is reported as 9.42, the IC50 [3] is reported as 180 nM and the IC50 [4] is reported as 200 nM. It also gave an ED50 [19] of 44.7 mg/kg.

With `CCOC(=O)C1(c2ccccc2)CCN(CC(F)(F)F)CC1.Cl` the pKa [1] was 3.13, the ED50 [14] was “inactive” and the IC50 [3] was 10000 nM. The IC50 [4] was 60000 nM.

`CCOC(=O)C1(c2ccccc2)CCN(CCF)CC1.Cl` showed a pKa [1] of 7.43, an ED50 [20] of 19.4 mg/kg and an IC50 [3] of 20000 nM. The IC50 [4] was 64000 nM and the Level [21] was 81 mg/mL.
